These results are taken from ChEMBL document CHEMBL1137537, “Novel oxotremorine-related heterocyclic derivatives: Synthesis and in vitro pharmacology at the muscarinic receptor subtypes” (Bioorg Med Chem, 2007).

Experiment [1] can be described thus: Agonist activity at muscarinic M2 receptor in electrically stimulated guinea-pig left atrium. In kind it is functional, tissue-based. The conditions noted are these: Cavia porcellus, Cardiac atrium.
The species entered for the next experiment is Cavia porcellus. The experiment is described as follows: Intrinsic activity at muscarinic M2 receptor in electrically stimulated guinea-pig left atrium relative to benthanechol. The conditions noted are these: Cardiac atrium. In kind it is tissue-based. Put shortly: (§1)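 Intrinsic activity as ratio of compound's maximal response to that of reference full agonist (McN-A-343 for vas deferens, bethanechol for atrium and ileum), from cumulative concentration–response curves; mean of 6-8 experiments.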

A short description of experiment [2]: Agonist activity at muscarinic M1 receptor in electrically stimulated New Zealand rabbit vas deferens. Conditions: Oryctolagus cuniculus. In kind it is functional, tissue-based.
In experiment [3] the target is T1, Muscarinic acetylcholine receptor M2 (Homo sapiens, UniProt P08172).
T1 sequence (P08172 whole entry): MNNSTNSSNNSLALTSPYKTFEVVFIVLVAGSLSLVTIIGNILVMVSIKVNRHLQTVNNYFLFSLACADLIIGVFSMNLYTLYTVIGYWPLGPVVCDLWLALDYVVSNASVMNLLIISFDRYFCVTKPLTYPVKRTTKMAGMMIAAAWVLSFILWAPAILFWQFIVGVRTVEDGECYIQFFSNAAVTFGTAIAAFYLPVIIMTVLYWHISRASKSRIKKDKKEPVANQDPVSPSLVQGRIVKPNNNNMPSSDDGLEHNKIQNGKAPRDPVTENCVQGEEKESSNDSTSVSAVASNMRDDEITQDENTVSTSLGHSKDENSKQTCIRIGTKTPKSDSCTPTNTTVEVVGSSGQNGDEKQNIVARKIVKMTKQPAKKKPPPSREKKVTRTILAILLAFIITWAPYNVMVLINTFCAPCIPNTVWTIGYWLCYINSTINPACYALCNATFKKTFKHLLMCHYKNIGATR
The experiment can be described thus: Displacement of [3H]QNB from human muscarinic M2 receptor expressed in CHO cells. In kind it is cell-based. Put shortly: (§2)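 Membranes (10-50 µg protein) from stable CHO lines expressing human m2-m5, competed against 180 pM [3H]QNB in 50 mM Tris-HCl pH 7.4 with 1% DMSO; 120 min at 25 °C to equilibrium; nonspecific binding with 0.5 µM atropine; GF-C filtration, scintillation counting; IC50 by logistic fit, Ki via Cheng–Prusoff using saturation-derived KD (5–2500 pM [3H]QNB).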

The next experiment is filed under the species Oryctolagus cuniculus. The experiment can be described thus: Intrinsic activity at muscarinic M1 receptor in electrically stimulated New Zealand rabbit vas deferens relative to McN-A-343. In kind it is tissue-based. Put shortly: as §1
Experiment [4] deals with T2, Muscarinic acetylcholine receptor M4 (Homo sapiens, UniProt P08173).
T2 sequence (P08173 whole entry): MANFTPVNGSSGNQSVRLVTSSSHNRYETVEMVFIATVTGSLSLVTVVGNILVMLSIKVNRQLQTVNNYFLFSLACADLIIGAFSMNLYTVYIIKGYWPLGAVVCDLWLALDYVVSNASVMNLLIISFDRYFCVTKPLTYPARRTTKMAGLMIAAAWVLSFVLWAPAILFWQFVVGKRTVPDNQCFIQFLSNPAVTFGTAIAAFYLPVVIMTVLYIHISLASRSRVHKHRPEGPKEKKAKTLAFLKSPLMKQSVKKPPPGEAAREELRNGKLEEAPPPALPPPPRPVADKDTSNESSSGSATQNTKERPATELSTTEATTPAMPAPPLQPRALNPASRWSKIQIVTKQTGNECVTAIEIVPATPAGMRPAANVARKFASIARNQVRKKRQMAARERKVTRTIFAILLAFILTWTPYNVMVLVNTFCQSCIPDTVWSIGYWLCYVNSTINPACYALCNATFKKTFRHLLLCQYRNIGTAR
The experiment can be described thus: Displacement of [3H]QNB from human muscarinic M4 receptor expressed in CHO cells. In kind it is cell-based. Put shortly:
as §2

In experiment [5] the target is Muscarinic acetylcholine receptor M3 (Cavia porcellus) (UniProt Q8VH26). The experiment is described as follows: Antagonist activity at muscarinic M3 receptor in guinea-pig ileum. In kind it is functional, tissue-based. In outline: (§3)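 Antagonist mode: after 30 min incubation with test compound (10 nM–100 µM), concentration–response curve to full agonist (bethanechol or McN-A-343) repeated; pKB as molar concentration giving twofold EC50 shift, Furchgott's method; mean of 6-8 experiments.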

The target in experiment [6] is T3, Muscarinic acetylcholine receptor M1 (Homo sapiens, UniProt P11229).
T3 sequence (P11229 whole entry): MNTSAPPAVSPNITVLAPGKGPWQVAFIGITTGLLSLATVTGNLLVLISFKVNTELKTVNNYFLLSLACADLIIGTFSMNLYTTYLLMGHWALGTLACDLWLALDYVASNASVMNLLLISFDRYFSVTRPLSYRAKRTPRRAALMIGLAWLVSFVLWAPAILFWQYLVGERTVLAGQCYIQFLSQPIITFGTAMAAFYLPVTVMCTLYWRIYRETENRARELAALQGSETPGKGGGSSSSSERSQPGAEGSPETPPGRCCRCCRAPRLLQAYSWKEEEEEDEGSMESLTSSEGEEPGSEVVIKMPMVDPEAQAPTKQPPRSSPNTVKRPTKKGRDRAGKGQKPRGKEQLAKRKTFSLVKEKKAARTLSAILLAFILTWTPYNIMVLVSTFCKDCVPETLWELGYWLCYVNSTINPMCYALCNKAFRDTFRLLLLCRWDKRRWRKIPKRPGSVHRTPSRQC
The experiment can be described thus: biochemical. In kind it is cell-based, CHO.

Experiment [7] concerns the target Muscarinic acetylcholine receptor M3 (Cavia porcellus) (UniProt Q8VH26). The experiment is described as follows: Intrinsic activity at muscarinic M3 receptor in guinea-pig ileum relative to benthanechol. In kind it is tissue-based. In outline:
as §1

Experiment [8] deals with Muscarinic acetylcholine receptor M3 (Homo sapiens, UniProt P20309). The experiment is described as follows: Displacement of [3H]QNB from human muscarinic M3 receptor expressed in CHO cells. In kind it is cell-based.
Experiment [9] deals with T4, Muscarinic acetylcholine receptor M5 (Homo sapiens, UniProt P08912).
T4 sequence (P08912 whole entry): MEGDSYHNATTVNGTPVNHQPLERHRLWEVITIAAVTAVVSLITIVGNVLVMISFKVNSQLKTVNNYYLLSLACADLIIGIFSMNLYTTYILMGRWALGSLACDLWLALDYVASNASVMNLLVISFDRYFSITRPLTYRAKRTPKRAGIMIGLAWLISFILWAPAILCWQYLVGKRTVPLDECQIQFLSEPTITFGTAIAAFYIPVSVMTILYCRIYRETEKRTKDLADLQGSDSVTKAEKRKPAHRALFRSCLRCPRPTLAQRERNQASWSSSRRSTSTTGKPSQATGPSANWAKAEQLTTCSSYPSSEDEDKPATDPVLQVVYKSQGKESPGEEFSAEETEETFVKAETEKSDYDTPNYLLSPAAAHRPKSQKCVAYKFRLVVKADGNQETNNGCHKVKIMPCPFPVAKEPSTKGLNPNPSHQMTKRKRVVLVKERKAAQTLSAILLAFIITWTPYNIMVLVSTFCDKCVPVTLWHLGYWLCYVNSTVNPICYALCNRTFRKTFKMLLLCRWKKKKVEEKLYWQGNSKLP
The experiment can be described thus: Displacement of [3H]QNB from human muscarinic M5 receptor expressed in CHO cells. In kind it is cell-based.

Experiment [10] addresses T5, Muscarinic acetylcholine receptor M3 (Cavia porcellus, UniProt Q8VH26). The experiment can be described thus: Binding affinity to muscarinic M3 receptor in guinea-pig ileum. In kind it is tissue-based. Put shortly: (§4)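 Apparent affinity pKD: for full agonists by receptor inactivation with phenoxybenzamine (1-10 µM, 20-30 min); for partial agonists by McKay's method comparing curves with reference full agonist; mean of 6-8 experiments.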

Experiment [11] is described as follows: Antagonist activity at muscarinic M2 receptor in electrically stimulated guinea-pig left atrium. In kind it is functional, Cavia porcellus, Cardiac atrium. In outline: as §3
The target of experiment [12] is T5, Muscarinic acetylcholine receptor M3. The experiment can be described thus: Agonist activity at muscarinic M3 receptor in guinea-pig ileum. In kind it is functional, tissue-based. In outline:
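Guinea-pig ileal segments 2–3 cm, 1.0 g tension, 37 °C Krebs-Henseleit with carbogen, 45 min equilibration; isometric contractions to cumulative agonist concentrations; pEC50 by least-squares linear regression; mean of 6-8 experiments.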

Experiment [13] can be described thus: Antagonist activity at muscarinic M1 receptor in electrically stimulated New Zealand rabbit vas deferens. In kind it is functional, Oryctolagus cuniculus. Put shortly:
as §3

Experiment [14] is described as follows: Binding affinity to muscarinic M1 receptor in electrically stimulated New Zealand rabbit vas deferens. In kind it is tissue-based, Oryctolagus cuniculus. In outline:
as §4

Experiment [15] can be described thus: Binding affinity to muscarinic M2 receptor in electrically stimulated guinea-pig left atrium. In kind it is tissue-based, Cavia porcellus, Cardiac atrium. Put shortly:
as §4

Where only a bound is given, the exact number is not on record here.

Sequence of Muscarinic acetylcholine receptor M3 (Homo sapiens, UniProt P20309) (P20309 whole entry): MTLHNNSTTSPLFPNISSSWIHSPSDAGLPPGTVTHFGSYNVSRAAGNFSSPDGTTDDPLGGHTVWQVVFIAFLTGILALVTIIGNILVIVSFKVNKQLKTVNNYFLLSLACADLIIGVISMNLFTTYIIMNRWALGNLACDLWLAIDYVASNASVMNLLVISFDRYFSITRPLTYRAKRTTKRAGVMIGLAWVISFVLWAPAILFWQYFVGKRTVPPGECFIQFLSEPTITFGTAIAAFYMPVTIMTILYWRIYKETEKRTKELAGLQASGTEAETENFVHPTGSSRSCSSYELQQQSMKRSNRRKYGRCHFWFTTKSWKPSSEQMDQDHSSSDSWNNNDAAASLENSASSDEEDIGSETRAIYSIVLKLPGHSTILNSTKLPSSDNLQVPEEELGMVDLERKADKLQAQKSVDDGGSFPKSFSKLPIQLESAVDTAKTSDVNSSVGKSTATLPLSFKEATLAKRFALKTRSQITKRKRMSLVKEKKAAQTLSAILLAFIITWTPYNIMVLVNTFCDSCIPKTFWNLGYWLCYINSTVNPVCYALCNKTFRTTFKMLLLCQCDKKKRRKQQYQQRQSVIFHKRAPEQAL
Sequence of Muscarinic acetylcholine receptor M3 (Cavia porcellus) (Q8VH26 1-587): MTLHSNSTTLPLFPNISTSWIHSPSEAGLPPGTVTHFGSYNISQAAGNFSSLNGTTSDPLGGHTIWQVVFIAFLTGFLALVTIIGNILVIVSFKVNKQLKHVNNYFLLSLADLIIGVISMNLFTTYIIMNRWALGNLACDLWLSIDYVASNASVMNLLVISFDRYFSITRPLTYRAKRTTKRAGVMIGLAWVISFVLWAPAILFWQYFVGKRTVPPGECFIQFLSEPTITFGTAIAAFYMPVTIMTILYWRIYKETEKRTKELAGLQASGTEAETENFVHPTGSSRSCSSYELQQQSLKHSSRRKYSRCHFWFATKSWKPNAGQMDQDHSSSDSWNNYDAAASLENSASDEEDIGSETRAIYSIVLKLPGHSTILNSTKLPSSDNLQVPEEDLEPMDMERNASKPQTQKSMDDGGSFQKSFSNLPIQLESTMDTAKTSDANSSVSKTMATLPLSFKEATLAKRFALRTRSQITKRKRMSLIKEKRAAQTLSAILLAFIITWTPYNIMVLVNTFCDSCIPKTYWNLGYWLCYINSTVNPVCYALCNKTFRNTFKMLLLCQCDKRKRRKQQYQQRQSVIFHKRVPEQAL
T5 sequence (Q8VH26 whole entry): as the sequence (Q8VH26 1-587) above

In the case of `C(#CCN1CCCC1)COc1cc(-c2ccccc2)on1`, the EC50 in [1] was 21.9 µM; in [2], 44.7 µM. For the same compound, the Intrinsic activity in the experiment filed under Cavia porcellus is 0.6; in the experiment filed under Oryctolagus cuniculus it was 1; in experiment [7] it was 0. Also, the Ki in experiment [3] was above 10 µM; in experiment [4] it was 5.48 µM; in [6] it was 6.14 µM; in experiment [8], 4.01 µM; in experiment [9] it was 6.88 µM. This compound showed a pKb in [5] of 4.94.

Regarding `Cc1cc(OCC#CCN2CCCC2)no1.O=C(O)/C=C/C(=O)O`, the affinity in experiment [10], expressed as Kd, was 15.5 µM. For the same compound, the pKb in [11] is listed as 4.81; in experiment [13], 5.66. The Intrinsic activity in the experiment listed under Cavia porcellus is 0; in the experiment filed under Oryctolagus cuniculus, 0; in experiment [7], 0.4. Also, the EC50 in experiment [12] is 15.1 µM. In addition, the Ki in experiment [3] and in [9] was above 10 µM each time.

On to `C[N+]1(CC#CCOc2cc(-c3ccccc3)on2)CCCC1.[I-]`, for which the values for the negative-log Kb (pKb) in experiment [11], in experiment [5] and in [13] were 5.95, 5.53 and 6.88, respectively. Further, the Intrinsic activity (in the experiment listed under Cavia porcellus; in the experiment filed under Oryctolagus cuniculus; in experiment [7]) was 0 throughout. Further, the Ki in experiment [3] was above 10 µM; in experiment [4], 5.99 µM; in experiment [6], 3.38 µM; in experiment [8] it was 1.45 µM; in experiment [9], 1.84 µM.

With `O=C(O)C(=O)O.O=C1CCON1CC#CCN1CCCCC1`, the results for the pKb in experiment [11], in experiment [5] and in [13] were 5.94, 5.55 and 6.45, respectively. In addition, the Intrinsic activity in the experiment listed under Cavia porcellus was determined as 0.2; in the experiment listed under Oryctolagus cuniculus, 0; in experiment [7], 0. Besides, the Ki in experiment [3] is 0.04 µM; in experiment [4], 0.792 µM; in [6] it was 0.819 µM; in experiment [8], 0.537 µM; in [9], 0.544 µM.

Take `C[N+]1(CC#CCOC2=NOCC2)CCCCC1.[I-]`: the values for the EC50 in experiment [1], in experiment [2] and in experiment [12] were 0.0457 µM, 0.794 µM and 0.269 µM, respectively. For the same compound, binding in experiment [10] was put at a Kd of 0.295 µM. In addition, the Intrinsic activity in the experiment filed under Cavia porcellus is 1; in the experiment filed under Oryctolagus cuniculus it was 0.4; in experiment [7], 1. The pKd in experiment [14] turned out to be 6.51; in experiment [15], 6.74. The Ki is 0.219 µM in experiment [3]; 1.68 µM in [4]; 7.37 µM in [6]; 4.74 µM in experiment [8]; 4.12 µM in experiment [9].
